The source made the active and inactive calls. No cut-off for these calls is given here. Bounds are passed on as bounds.

The nature of series [1]: Inhibition of LPS stimulated IL-1beta in human mococyte-derived macrophages cells preincubated for 2 hrs followed by LPS stimulation and measured after 6 hrs by ELISA. The class given is functional. The settings on record: Macrophage. In a few lines: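 Human monocyte-derived macrophages stimulated with LPS; IL-1β secretion measured over 10 concentrations per compound, N = 2, to compute individual IC50 values; dexamethasone run in parallel as reference. Z-score reported.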

For series [2], the system named is Macrophage. Put plainly: Inhibition of LPS stimulated IL-2 in human mococyte-derived macrophages cells at 1 uM preincubated for 2 hrs followed by LPS stimulation and measured after 6 hrs by ELISA. The conditions noted are these: time 8.0 hrs. Format: functional.
In series [3] the test system is Macrophage. Description: Inhibition of LPS stimulated IL-4 in human mococyte-derived macrophages cells at 1 uM preincubated for 2 hrs followed by LPS stimulation and measured after 6 hrs by ELISA. The class given is functional. The settings on record: time 8.0 hrs.
The subject of series [4] is Macrophage. Put plainly: Inhibition of LPS stimulated IL-6 in human mococyte-derived macrophages cells at 1 uM preincubated for 2 hrs followed by LPS stimulation and measured after 6 hrs by ELISA. Format: functional. The conditions noted are these: time 8.0 hrs.
Series [5] deals with Macrophage. Put plainly: Inhibition of LPS stimulated IL-8 in human mococyte-derived macrophages cells at 1 uM preincubated for 2 hrs followed by LPS stimulation and measured after 6 hrs by ELISA. Format: functional. The conditions noted are these: time 8.0 hrs.
Series [6] relates to Macrophage. Description: Inhibition of LPS stimulated GM-CSF in human mococyte-derived macrophages cells at 1 uM preincubated for 2 hrs followed by LPS stimulation and measured after 6 hrs by ELISA. Format: functional. The settings on record: time 8.0 hrs.
The target of series [7] is T1, Mitogen-activated protein kinase 14 (Homo sapiens, UniProt Q16539). Description: Binding affinity to p38 alpha MAPK (unknown origin) assessed as association constant by surface plasmon resonance imaging.
T1 sequence (Q16539 whole entry): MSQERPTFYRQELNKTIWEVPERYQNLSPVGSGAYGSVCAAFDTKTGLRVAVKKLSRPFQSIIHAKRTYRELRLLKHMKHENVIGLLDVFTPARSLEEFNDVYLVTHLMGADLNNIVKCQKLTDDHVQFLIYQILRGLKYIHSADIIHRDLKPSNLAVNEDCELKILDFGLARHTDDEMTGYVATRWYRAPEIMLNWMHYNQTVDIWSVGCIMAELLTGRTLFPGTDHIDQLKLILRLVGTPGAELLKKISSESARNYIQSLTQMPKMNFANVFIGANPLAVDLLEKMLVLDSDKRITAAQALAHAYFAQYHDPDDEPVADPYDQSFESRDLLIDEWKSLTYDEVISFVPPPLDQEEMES
Series [8] can be described thus: Tmax in Wistar rat at 65 mg/kg, po administered as single dose. The class given is ADME, organism-based. The settings on record: in vivo. In a few lines:
(§1)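 Female Wistar rats, 8 weeks old, given a single oral 65 mg/kg dose in PEG400/Kolliphor HS 15 (70/30 v/v); plasma drug levels sampled over time (N = 9). Tmax taken from the curve; two-compartment fit with first-order terminal elimination gave distribution and elimination half-lives.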

The nature of series [9]: Half life in Wistar rat 65 mg/kg, po administered as single dose. Format: ADME, organism-based. The conditions noted are these: in vivo. In outline:
as §1

Series [10] can be described thus: Elimination half life in Wistar rat 65 mg/kg, po administered as single dose. Format: ADME, organism-based. The settings on record: in vivo, read-out: beta t1/2 (converted). In a few lines: as §1
Series [11] has as its system Mus musculus. Description: Anti-inflammatory activity in po dosed Balb/c mouse assessed as inhibition of stimulated IL-1beta secretion in brain after 4 hrs by ELISA. The class given is functional, organism-based. The settings on record: dose 10-20 mg/kg.
Series [12] deals with Mus musculus. Description: Anti-inflammatory activity in po dosed Balb/c mouse assessed as inhibition of stimulated IL-1beta secretion in lung after 4 hrs by ELISA. The conditions noted are these: dose 10-20 mg/kg. The class given is functional, organism-based.
Series [13] deals with Mus musculus. Description: Anti-inflammatory activity in po dosed Balb/c mouse assessed as inhibition of stimulated IL-1beta secretion in liver after 4 hrs by ELISA. The settings on record: dose 10-20 mg/kg. The class given is functional, organism-based.
For series [14], the system named is Mus musculus. Put plainly: Anti-inflammatory activity in Balb/c mouse assessed as inhibition of stimulated IL-1beta secretion in plasma at 10 mg/kg, po after 4 hrs by ELISA. Format: functional, organism-based. In outline: (§2)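 Male BALB/c mice dosed orally with 10 or 20 mg/kg compound (DMSO stock, then 5% TPGS in PBS), vehicle controls. LPS O111:B4 0.33 mg/kg i.p. in saline given 2 h after treatment. Blood drawn retro-orbitally into heparin tubes 4 h post-LPS; plasma IL-1β by ELISA read at 450 nm.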

Series [15] has as its system Mus musculus. Description: Anti-inflammatory activity in Balb/c mouse assessed as inhibition of stimulated IL-1beta secretion in plasma at 20 mg/kg, po after 4 hrs by ELISA. Format: functional, organism-based. In a few lines: as §2
Series [16] deals with T1, Mitogen-activated protein kinase 14. Description: Binding affinity to p38 alpha MAPK (unknown origin) assessed as dissociation rate constant by surface plasmon resonance imaging.

For the compound `CN(C)S(=O)(=O)c1cnc(N2CCC(Oc3ccc(Cl)cc3)CC2)c(Nc2ccc3oc(CO)cc3c2)c1`, the IC50 in [1] came to 12.8 nM. `CCC(=O)c1ccc(-c2cc(S(=O)(=O)N(C)C)cnc2N2CCC(Oc3ccc(Cl)cc3)CC2)cc1` had a concentration for half-maximal inhibition (IC50) in [1] of more than 10000 nM. The compound `CCOc1ccc(Oc2cc(S(=O)(=O)N(C)C)cnc2N2CCC(Oc3ccc(Cl)nc3)CC2)cc1` had an IC50 in series [1] of 4000 nM. Consider `CN(C)S(=O)(=O)c1cnc(N2CCC(Oc3ccc(Cl)cc3)CC2)c(Oc2ccc3c(c2)CCO3)c1`, for which the IC50 in [1] was 28 nM. Still for that read-out and setting: the same measure for `CN(C)S(=O)(=O)c1cnc(N2CCC(Oc3ccc(Cl)cc3)CC2)c(Nc2ccc3c(c2)OCO3)c1`: 121 nM; for `CCOc1ccc(Oc2cc(S(=O)(=O)N(C)C)cnc2N2CCN(Cc3ccc(Cl)cc3)CC2)cc1`: more than 10000 nM; for `CCOc1ccc(Nc2cc(S(=O)(=O)N(C)C)cnc2N2CCC(Oc3ccc(Cl)cc3)CC2)cc1`: more than 10000 nM. For `CCCOc1ccc(Nc2cc(S(=O)(=O)N(C)C)cnc2N2CCC(Oc3ccc(Cl)cc3)CC2)cc1`, the IC50 in series [1] was more than 10000 nM. Turning to `CCOc1ccc(Oc2cc(S(=O)(=O)N(C)C)cnc2N2CCC(Oc3ccc(Cl)nn3)CC2)cc1`, in [1], half-maximal inhibition (IC50) was put at 1100 nM.

Compound `CN(C)S(=O)(=O)c1cnc(N2CCC(Oc3ccc(Cl)cc3)CC2)c(Nc2ccc3c(c2)CCO3)c1` registered an IC50 in series [1] of 29 nM.

`CN(C)S(=O)(=O)c1cnc(N2CCC(Oc3ccc(Cl)cc3)CC2)c(-c2ccc3c(c2)CCO3)c1` came in with an IC50 in series [1] of 27 nM. `CCOc1ccc(Oc2cc(S(=O)(=O)N(C)C)cnc2N2CCN(Cc3ccc(Cl)nc3)CC2)cc1` registered an IC50 in series [1] of more than 10000 nM.

In [1], `CCC(=O)c1ccc(Nc2cc(S(=O)(=O)N(C)C)cnc2N2CCC(Oc3ccc(Cl)cc3)CC2)cc1` came in with an IC50 of more than 10000 nM. In series [1], `CCOc1ccc(Oc2cc(S(=O)(=O)N(C)C)cnc2N2CCC(Oc3ccc(C(N)=O)nc3)CC2)cc1` gave a concentration for half-maximal inhibition (IC50) of 337 nM. Still for that read-out and setting: the same measure for `CN(C)S(=O)(=O)c1cnc(N2CCC(Oc3ccc(Cl)cc3)CC2)c(Oc2ccc(OCCO)cc2)c1`: more than 10000 nM. In series [1], `CCOc1ccc(Oc2cc(S(=O)(=O)N(C)C)cnc2N2CCC(Oc3ccc(Cl)cc3)CC2)cc1` registered an IC50 of 28 nM. For the same compound, the inhibition result in the series on Macrophage [2], in the series on Macrophage [3], with Macrophage [4], with Macrophage [5] and in the series on Macrophage [6] was “Active” throughout. In [7], the Ka is 2.08 10^4/M/s. Moreover, in series [8], the Tmax amounted to 1 h. Further, the half-life is 2.1 h in series [9] and 9 h in series [10]. The Activity result with Mus musculus [11], in the series with Mus musculus [12] and in the series with Mus musculus [13] was “Dose-Dependent Effect” in each case. Moreover, the result in the series with Mus musculus [14] and with Mus musculus [15] was Active. Besides, in series [16], the koff is 2.48 10^-4/s.

Source of the values: ChEMBL document CHEMBL4840310, “Discovery of novel 2,3,5-trisubstituted pyridine analogs as potent inhibitors of IL-1β via modulation of the p38 MAPK signaling pathway” (Eur J Med Chem, 2021).
